# Source: PubChem BioAssay
# This is a sample that favours compounds with a hit; in the whole collection about 2.1% have one here.
# STAT1 inh = STAT1 signaling inhibition. NIH 3T3 STAT1-luciferase reporter, IFN-gamma, luminescence. inhibition, % at 5.5 µM. 200,000 tested, 0.35% active. AID 920;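 active = inhibition above a set limit, the mean inhibition across all tested compounds plus 3 SD, cut at about 34% in these data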;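 note: 0% = IFN-gamma with DMSO and 100% = IFN-gamma with 300 µM nifuroxazide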
# TNF death inh = inhibitors of TNF-alpha induced necroptosis in Jurkat FADD-/- cells | Jurkat FADD-/- TNF necroptosis rescue, ATP luminescence, 24 h; 0 = TNF only, 100 = no-TNF cells | activation (protection from cell death), % at 10 µM | 220,000 tested, 0.068% active | AID 463075;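 active = activation, meaning protection from cell death, of at least 50% relative to plate controls; inactive = activation below 50%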;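 note: necroptosis triggered by 40 ng/mL TNF-alpha added together with compound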
# STAT3 blocker = inhibitors of IL-6 induced STAT3 signaling; U3A cells, IL-6 STAT3-luciferase reporter, luminescence; host cell line lacks STAT1; inhibition, % at 5.5 µM; 190,000 tested, 0.89% active;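 active = inhibition above the mean inhibition across all screened compounds plus 3 SD, cut at about 44% in these data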;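 note: 0% = DMSO only wells and 100% = 100 µM nifuroxazide control wells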
# zVAD death inh = blocks zVAD induced death of L929 cells. L929 zVAD necroptosis rescue, ATP luminescence, 24 h; with zVAD 60 µM. viability rescue, % at 10 µM. 220,000 tested, 0.38% active;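 active = activation, scaled between plate controls, above about 75%, limit read from the data; inactive = activation under that limit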;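 note: 0% = zVAD with DMSO and 100% = DMSO alone without zVAD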
# STAT3 act-1 = increases IL-6 driven STAT3 reporter signal | 190,000 tested, 0.91% active | activation (% of control), % at 5.6 µM | U3A cells, IL-6 STAT3-luciferase reporter, luminescence; 100% = signal with IL-6 EC80 alone;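 active = activation above the screen-wide mean of compound activation plus 3 SD, cut at about 130% in these data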;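 note: 0% = background luminescence of wells with medium and substrate only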
#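 System – human U3A cells carrying STAT3-luciferase construct · Probe or stimulus – Interleukin-6, 33 ng/mL · Schedule – compound 1 h, then IL-6 6 h at 37 °C · Signal – luminescence from STAT3-driven luciferase reporter · Evaluation – percent of IL-6-only median luminescence · Benchmarks – IL-6-only high control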
# STAT3 act-2 = confirmation of STAT3 signaling activators; U3A STAT3-luciferase reporter, IL-6 potentiation, luminescence; U3A cells lack STAT1; 100 means same as IL-6 alone; 1,200 tested, 64% active; potentiation (% of control), % at 5.7 µM; shares compounds with STAT3 act-1;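 active = percent activation of the STAT3 luciferase reporter above a set limit taken from the earlier primary screen, cut at about 130% in these data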;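 note: 0% = background signal of medium plus substrate and 100% = median of IL-6 with DMSO wells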
# NFkB act 2 = counter-screen for STAT3 activators: NF-kappaB activation; shares compounds with STAT3 act-1; human cells, NF-kappaB reporter activation; activation (% of control), % at 5.7 µM; 1,200 tested, 11% active; in the data active = activation above about 120%;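 note: reporter induced by TNF-alpha stimulation; 100% = median of stimulated DMSO wells and 0% = no signal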
# STAT1 act = counter-screen for STAT3 activators: STAT1 activation; AID 1318; NIH 3T3 STAT1-luciferase reporter, IFN-gamma, luminescence; shares compounds with STAT3 act-1; activation (% of control), % at 5.7 µM; 1,200 tested, 13% active;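 active = activation above the solvent-only control well mean plus 3 SD, set per screening run, cut at about 120% in these data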;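 note: 100% = IFN-gamma with DMSO median signal so 100% means no change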
# An asterisk follows results filed as active; i = inactive; x = not tested or not shown.
SMILES,STAT1 inh,TNF death inh,STAT3 blocker,zVAD death inh,STAT3 act-1,STAT3 act-2,NFkB act 2,STAT1 act
Cc1ccc(NC(=O)c2ccccc2O)cc1,-4,-3,18,0,88,x,x,x
Cc1ccccc1C1c2[nH]c3ccccc3c2CCN1CCCn1cccn1 (centres undefined),6,1,-51,-1,152*,148*,104,90
CCS(=O)(=O)Nc1c(C(=O)O)[nH]c2ccccc12,7,0,-71,0,164*,169*,102,97
CCC(C)NC(=S)Nc1ccccc1 (centres undefined),x,-5,x,-1,x,x,x,x
COc1nc2c(C)cccc2cc1-c1noc(-c2ccco2)n1,9,0,-70,0,163*,144*,109,99
CC1=C([N+](=O)[O-])C(c2cccc(Br)c2)C2=C(N1)c1ccccc1C2=O (centres undefined),-12,-17,-76,-2,175*,149*,149*,110
COc1ccc(C(=O)O/N=C(\N)c2ccccn2)c(OC)c1,x,2,x,0,x,x,x,x
O=C(C1CCCO1)N1CCN(c2c3c(nc4cc(-c5ccc(F)cc5)nn24)CCC3)CC1 (centres undefined),2,-3,-31,0,137*,120,107,94
C=CCOC(=O)C1=C(C)NC(SCC(=O)Nc2nccs2)=C(C#N)C1c1ccc(Cl)cc1 (centres undefined),8,2,15,1,91,x,x,x
COc1ccc(C2CC3(CC(C)(C)NC(=S)N3)Oc3cc(O)cc(C)c32)cc1 (centres undefined),-6,1,-330,2,363*,268*,110,106
C[n+]1c2n(c3ccccc31)N=C(c1ccc(Br)cc1)CS2,24,-6,-35,1,136*,122,96,72
O=C1C=C(NCc2ccccc2)c2ccccc2C1=O,9,-10,-48,24,146*,132,98,92
O=C(Cc1ccccc1)Nc1cccc(NC(=O)c2cccs2)c1,7,4,9,2,97,x,x,x
Cc1cccc(NC(=O)Cn2c(=O)n(C)c3ccccc32)c1,5,-1,5,0,98,x,x,x
CN=c1scc(-c2c[nH]c3ccccc23)n1C,8,1,-35,0,138*,137*,104,99
COC(=O)CCC(=O)Nc1ccc(C)cc1OC(=O)CCC(=O)OC,-1,0,-42,-1,136*,108,100,98
Nc1ccc(C2=Nc3cccc4cccc(c34)N2)cc1,-6,-9,-71,5,158*,163*,108,108
O=C(COC(=O)/C=C/c1ccc(F)cc1)NCc1ccco1,-3,1,2,13,100,x,x,x
CC(C)(C)C(=O)Nc1cccc(-c2nc3ccccc3c(=O)o2)c1,26,-1,33,0,74,x,x,x
O=C(COc1ccccc1C(=O)c1cnn(-c2ccccc2)c1)Nc1ccc2ccccc2c1,-15,3,-9,1,107,x,x,x
Cc1ccc(/C=C2\SC(=S)N(CC(=O)Nc3ncc(Cc4ccccc4Cl)s3)C2=O)cc1,-1,-3,0,0,104,x,x,x
O=c1c2ccccc2nc(/C=C/c2c[nH]c3ccccc23)n1CCO,-18,-5,-38,2,136*,136*,117,126*
COCc1cc(=O)n2c(-c3ccccc3OC)n[nH]c2n1,-6,1,-49,2,145*,159*,106,101
